# According to ChEMBL document CHEMBL5136969, “A niclosamide-tobramycin hybrid adjuvant potentiates cefiderocol against P. aeruginosa” (2021):
# Active and inactive are the calls of the source.
# Columns and labels:
# Pseudomonas aeruginosa [1] = assay: Potentiation of cefiderocol-induced antibiotic activity against MDR clinical isolate Pseudomonas aeruginosa PA260 assessed as MIC fold reduction at 8 ug/ml after 18 hrs by microbroth dilution method; type: functional, organism-based; settings: dose 8.0 µg/ml
# Procedure, shortened: (§1)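 Initial screen in MHB using a fixed 8 μg mL−1 of adjuvant combined with each antibiotic under 2-fold dilution. Broth microdilution used about 5 × 10^5 CFU/mL at 37 °C for 18 h, with visible turbidity read and confirmed at 590 nm. Fold-potentiation = antibiotic MIC alone ÷ antibiotic MIC with adjuvant.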
# Pseudomonas aeruginosa [2] = assay: Antibacterial activity against colistin-resistant clinical isolate Pseudomonas aeruginosa PA101243 assessed as reduction in bacterial growth after 18 hrs in presence of cefiderocol by microbroth dilution method; type: functional
# Procedure, shortened: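 Checkerboard in MHB (iron-replete, not iron-depleted CAMHB). Cefiderocol was 2-fold serially diluted along one axis and the adjuvant along the other. Inoculum was 0.5 McFarland diluted 1:50, about 5 × 10^5 CFU/mL final. Incubation was 18 h at 37 °C, with turbidity read visually and confirmed at 590 nm. FIC was the MIC in combination over the MIC alone for each agent, and the FIC index was their sum. Cut-offs were ≤0.5 synergy, >0.5–4 additive, >4 antagonism.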
# Escherichia coli [3] = assay: Antibacterial activity against Escherichia coli 94393 assessed as reduction in bacterial growth after 18 hrs in presence of cefiderocol by microbroth dilution method; type: functional
# Procedure, shortened: (§2)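 Checkerboard in Mueller-Hinton broth: cefiderocol 2-fold diluted on one axis, adjuvant 2-fold on the other. Overnight cultures were adjusted to 0.5 McFarland in saline, diluted 1:50 in MHB, and inoculated at about 5 × 10^5 CFU/mL. Incubation was 18 h at 37 °C. Turbidity was read visually and confirmed at 590 nm. FIC index = FIC of antibiotic + FIC of adjuvant; ≤0.5 synergy, >4 antagonism.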
# Pseudomonas aeruginosa [4] = assay: Antibacterial activity against MDR clinical isolate Pseudomonas aeruginosa PA109084 assessed as reduction in bacterial growth after 18 hrs in presence of cefiderocol by microbroth dilution method; type: functional
# Procedure, shortened: (§3)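 Checkerboard in MHB. Cefiderocol was 2-fold serially diluted along one axis and the adjuvant along the other. Inoculum was prepared from 0.5 McFarland saline suspensions diluted 1:50 in MHB, giving about 5 × 10^5 CFU/mL final. Plates ran 18 h at 37 °C, with turbidity confirmed at 590 nm. FIC = combination MIC ÷ MIC alone for each agent, and FIC index = sum of both. Interpretation: ≤0.5 synergy, >0.5–4 additive, >4 antagonism.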
# Pseudomonas aeruginosa [5] = assay: Potentiation of ciprofloxacin-induced antibiotic activity against Pseudomonas aeruginosa PAO1 assessed as MIC fold reduction at 8 ug/ml after 18 hrs by microbroth dilution method; type: functional; settings: dose 8 µg/ml
# Procedure, shortened: (§4)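 Adjuvant held at a fixed 8 μg/mL while the antibiotic was 2-fold serially diluted in Mueller-Hinton broth (MHB), per CLSI microbroth dilution. Overnight cultures were adjusted in saline to 0.5 McFarland, then diluted 1:50 in MHB to about 5 × 10^5 CFU/mL final, and incubated 18 h at 37 °C. MIC was the lowest concentration with no visible turbidity, confirmed at 590 nm. Fold potentiation = MIC alone / MIC with adjuvant.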
# Acinetobacter baumannii [6] = assay: Potentiation of fosfomycin-induced antibiotic activity against Acinetobacter baumannii ATCC 17978 assessed as MIC fold reduction at 8 ug/ml after 18 hrs by microbroth dilution method; type: functional; settings: dose 8 µg/ml; procedure, shortened: as §4
# Escherichia coli [7] = assay: Antibacterial activity against Escherichia coli 94474 assessed as reduction in bacterial growth after 18 hrs by microbroth dilution method; type: functional
# Procedure, shortened: (§5)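 CLSI microbroth dilution in MHB. Overnight cultures were adjusted to 0.5 McFarland in saline, diluted 1:50, and inoculated at about 5 × 10^5 CFU/mL. Agents were 2-fold serially diluted and incubated 18 h at 37 °C. MIC is the lowest concentration without visible turbidity, confirmed by absorbance at 590 nm. Medium with and without cells served as controls.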
# Pseudomonas aeruginosa [8] = assay: Antibacterial activity against MDR clinical isolate Pseudomonas aeruginosa PA101885 assessed as potentiation of cefiderocol antibacterial activity by measuring FIC index after 18 hrs by microbroth dilution method; type: functional; procedure, shortened: as §3
# Enterobacter cloacae [9] = assay: Antibacterial activity against Enterobacter cloacae 121187 assessed as reduction in bacterial growth after 18 hrs in presence of cefiderocol by microbroth dilution method; type: functional; procedure, shortened: as §2
# Pseudomonas aeruginosa [10] = assay: Potentiation of vancomycin-induced antibiotic activity against Pseudomonas aeruginosa PAO1 assessed as MIC fold reduction at 8 ug/ml after 18 hrs by microbroth dilution method; type: functional; settings: dose 8 µg/ml
# Escherichia coli [11] = assay: Antibacterial activity against Escherichia coli 94474 assessed as potentiation of cefiderocol antibacterial activity by measuring FIC after 18 hrs by microbroth dilution method; type: functional; procedure, shortened: as §2
# Escherichia coli [12] = assay: Potentiation of ceftolozane-induced antibiotic activity against Escherichia coli ATCC 25922 assessed as MIC fold reduction at 8 ug/ml after 18 hrs by microbroth dilution method; type: functional; settings: dose 8 µg/ml; procedure, shortened: as §4
# Escherichia coli [13] = assay: Potentiation of trimethoprim-induced antibiotic activity against Escherichia coli ATCC 25922 assessed as MIC fold reduction at 8 ug/ml after 18 hrs by microbroth dilution method; type: functional; settings: dose 8 µg/ml
# Pseudomonas aeruginosa [14] = assay: Potentiation of rifampicin-induced antibiotic activity against Pseudomonas aeruginosa PAO1 assessed as MIC fold reduction at 8 ug/ml after 18 hrs by microbroth dilution method; type: functional; settings: dose 8 µg/ml
# Pseudomonas aeruginosa [15] = assay: Potentiation of cefiderocol-induced antibiotic activity against MDR clinical isolate Pseudomonas aeruginosa PA259 assessed as MIC fold reduction at 8 ug/ml after 18 hrs by microbroth dilution method; settings: dose 8 µg/ml
# Pseudomonas aeruginosa [16] = assay: Potentiation of doxycycline-induced antibiotic activity against Pseudomonas aeruginosa PAO1 assessed as MIC fold reduction at 8 ug/ml after 18 hrs by microbroth dilution method; type: functional; settings: dose 8 µg/ml; procedure, shortened: as §4
# Acinetobacter baumannii [17] = assay: Antibacterial activity against Acinetobacter baumannii AB031 assessed as reduction in bacterial growth after 18 hrs by microbroth dilution method; type: functional; procedure, shortened: as §5
# Enterobacter cloacae [18] = assay: Antibacterial activity against Enterobacter cloacae 121187 assessed as reduction in bacterial growth after 18 hrs by microbroth dilution method; type: functional; procedure, shortened: as §5
# Acinetobacter baumannii [19] = assay: Potentiation of cefiderocol-induced antibiotic activity against Acinetobacter baumannii ATCC 17978 assessed as MIC fold reduction at 8 ug/ml after 18 hrs by microbroth dilution method; type: functional; settings: dose 8 µg/ml; procedure, shortened: as §1
# Pseudomonas aeruginosa [20] = assay: Antibacterial activity against MDR clinical isolate Pseudomonas aeruginosa PA259 assessed as reduction in bacterial growth after 18 hrs in presence of cefiderocol by microbroth dilution method; type: functional; procedure, shortened: as §3
# Escherichia coli [21] = assay: Potentiation of erythromycin-induced antibiotic activity against Escherichia coli ATCC 25922 assessed as MIC fold reduction at 8 ug/ml after 18 hrs by microbroth dilution method; type: functional; settings: dose 8 µg/ml; procedure, shortened: as §4
smiles,measurement,setting,value
NC[C@H]1O[C@H](O[C@H]2[C@H](OCCCCc3cn(-c4ccc(NC(=O)c5cc(Cl)ccc5O)cc4)nn3)[C@@H](O[C@H]3O[C@H](CO)[C@@H](O)[C@H](N)[C@H]3O)[C@H](N)C[C@@H]2N)[C@H](N)C[C@@H]1O,Activity,Pseudomonas aeruginosa [1],Active
same,MIC,Pseudomonas aeruginosa [2],2 µg/mL
same,MIC,Escherichia coli [3],1 µg/mL
same,MIC,Pseudomonas aeruginosa [4],0.5 µg/mL
same,fold change (FC),Pseudomonas aeruginosa [5],4
same,fold change (FC),Acinetobacter baumannii [6],4
same,MIC,Escherichia coli [7],> 128 µg/mL
same,FIC,Pseudomonas aeruginosa [8],0.017
same,MIC,Enterobacter cloacae [9],0.25 µg/mL
same,fold change (FC),Pseudomonas aeruginosa [10],4
same,FIC,Escherichia coli [11],0.25
same,fold change (FC),Escherichia coli [12],4
same,fold change (FC),Escherichia coli [13],4
same,fold change (FC),Pseudomonas aeruginosa [14],4
same,fold change (FC),Pseudomonas aeruginosa [15],32
same,fold change (FC),Pseudomonas aeruginosa [16],4
same,MIC,Acinetobacter baumannii [17],> 128 µg/mL
same,MIC,Enterobacter cloacae [18],> 128 µg/mL
same,fold change (FC),Acinetobacter baumannii [19],4
same,MIC,Pseudomonas aeruginosa [20],4 µg/mL
same,fold change (FC),Escherichia coli [21],4
